Experimental data taken from ChEMBL document CHEMBL1142947, “Gallium(III) and iron(III) complexes of alpha-N-heterocyclic thiosemicarbazones: synthesis, characterization, cytotoxicity, and interaction with ribonucleotide reductase” (J Med Chem, 2007).

Experiments:
41M = assay: Cytotoxicity against human 41M cells after 96 hrs by MTT assay; type: cell-based
Method in brief: (§1)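 Adherent cells grown in MEM with 10% heat-inactivated FBS, 1 mM sodium pyruvate, 4 mM L-glutamine and nonessential amino acids at 37 °C, 5% CO2. Seeded at 4 × 10^3 cells/well and preincubated 24 h. Exposed 96 h to DMSO stocks serially diluted in medium (DMSO ≤0.5%). MTT added for 4 h, formazan dissolved in DMSO, read at 550 nm (ref 690 nm). IC50 interpolated from T/C curves; ≥3 independent experiments, six cultures per concentration.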

[1] = Cytotoxicity against human SKBR3 cells after 96 hrs by MTT assay; type: cell-based; conditions: SK-BR-3, 96 h; method in brief: as §1
[2] = target: T1, Ribonucleoside-diphosphate reductase subunit M2 (Mus musculus) (UniProt P11157); assay: Effect on mouse ribonucleotide reductase R2 protein measured by tyrosyl radical concentration in aerobic condition at 3 mM, 298 K after 1005 mins
T1 sequence (whole entry): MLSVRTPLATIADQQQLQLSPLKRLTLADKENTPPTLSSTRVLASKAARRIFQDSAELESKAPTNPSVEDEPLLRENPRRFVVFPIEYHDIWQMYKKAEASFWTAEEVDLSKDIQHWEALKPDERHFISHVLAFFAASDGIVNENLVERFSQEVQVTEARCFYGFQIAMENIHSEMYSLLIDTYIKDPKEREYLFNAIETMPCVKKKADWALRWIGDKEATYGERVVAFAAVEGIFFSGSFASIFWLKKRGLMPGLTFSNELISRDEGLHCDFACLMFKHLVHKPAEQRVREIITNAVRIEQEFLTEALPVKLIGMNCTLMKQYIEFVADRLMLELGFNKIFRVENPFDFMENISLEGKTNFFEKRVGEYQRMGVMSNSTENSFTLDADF
Method in brief: (§2)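 Reconstituted purified mouse R2 diluted to 30 µM monomer in 50 mM Tris/HCl pH 7.6, 100 mM KCl. Compound added from 3 mM stock (DMSO, or water for nitrates) to a final 30–33 µM (1:1 with monomer), about 1% DMSO, plus 1 mM DTT, under air at 298 K. Samples frozen in liquid nitrogen after each incubation; tyrosyl radical quantified by X-band EPR at 40 K.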

[3] = target: T1, Ribonucleoside-diphosphate reductase subunit M2 (Mus musculus); assay: Effect on mouse ribonucleotide reductase R2 protein measured by tyrosyl radical concentration in anaerobic condition at 3 mM, 298 K after 1 min
Method in brief: (§3)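 Run in an anaerobic tent with argon-bubbled, vacuum-degassed buffer (50 mM Tris/HCl pH 7.6, 100 mM KCl) and solutions. Protein degassed and diluted to a final 30 µM R2 monomer with 30 µM compound (from 3 mM stocks), 1% DMSO and 1 mM DTT freshly prepared. Incubated at 298 K for 1, 15 and 1005 min total; tyrosyl radical measured by EPR at 77 K.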

[4] = target: T1, Ribonucleoside-diphosphate reductase subunit M2 (Mus musculus); assay: Effect on mouse ribonucleotide reductase R2 protein measured by tyrosyl radical concentration in anaerobic condition at 3 mM, 298 K after 15 mins; method in brief: as §3
[5] = target: T1, Ribonucleoside-diphosphate reductase subunit M2 (Mus musculus); assay: Effect on mouse ribonucleotide reductase R2 protein measured by tyrosyl radical concentration in anaerobic condition at 3 mM, 298 K after 1005 mins; method in brief: as §3
[6] = target: T1, Ribonucleoside-diphosphate reductase subunit M2 (Mus musculus); assay: Effect on mouse ribonucleotide reductase R2 protein measured by tyrosyl radical concentration in aerobic condition at 3 mM, 298 K after 1 min; method in brief: as §2
[7] = target: T1, Ribonucleoside-diphosphate reductase subunit M2 (Mus musculus); assay: Effect on mouse ribonucleotide reductase R2 protein measured by tyrosyl radical concentration in aerobic condition at 30-33 µM, 298 K after 15 mins

| SMILES | IC50 (41M) [nM] | IC50 [1] [nM] | Activity [2] [µM] | Activity [3] [µM] | Activity [4] [µM] | Activity [5] [µM] | Activity [6] [µM] | Activity [7] [µM] |
| --- | --- | --- | --- | --- | --- | --- | --- | --- |
| C/C(=N\NC(=S)N1CCCC1)c1cnccn1 | 1.1 | 5 |  |  |  |  |  |  |
| C/C(=N\NC(=S)N1CCCC1)c1ccccn1 | 0.36 | 3.1 |  |  |  |  |  |  |
| C/C(=N\NC(=S)N(C)C)c1cnccn1 | 0.073 | 1.4 |  |  |  |  |  |  |
| C/C(=N\NC(=S)N1CCCCC1)c1cnccn1 | 0.41 | 2.2 |  |  |  |  |  |  |
| C/C(=N\NC(=S)N(C)C)c1ccccn1 | 0.22 | 2.7 | 0.5 | 8.5 | 0 | 0 | 17.2 | 7 |
